# EBV gp42 inh = inhibitors of Epstein-Barr virus glycoprotein 42. inhibition, % (tested at 21.74 µM). hit rate 0.42% among 220,000. Q1HVG2. Fluorescence polarization binding assay, mP read-out; in the data active = inhibition above about 50%
# Target sequence (Q1HVG2 whole entry, looked up): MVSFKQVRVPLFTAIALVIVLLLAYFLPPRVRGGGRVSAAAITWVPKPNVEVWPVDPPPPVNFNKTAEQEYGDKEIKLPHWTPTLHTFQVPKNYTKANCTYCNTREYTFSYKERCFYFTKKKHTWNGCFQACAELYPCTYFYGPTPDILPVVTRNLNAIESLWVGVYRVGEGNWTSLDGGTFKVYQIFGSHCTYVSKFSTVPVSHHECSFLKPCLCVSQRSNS
# MPTP inh = blocks calcium-induced mitochondrial swelling. hit rate 1.4% among 360,000. isolated mouse mitochondria, Ca2+ swelling absorbance, 30 min. AID 602449. inhibition, % at 10 µM;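 active = inhibition of 50% or more, scaled per plate between neutral and stimulator controls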
# CHOP inh = CHOP inhibition in unfolded protein response | hit rate 3.8% among 220,000 | inhibition, % at 10 µM | CHO-K1 CHOP-promoter luciferase, tunicamycin-induced, 15-18 h;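 active = compounds that reduced the stress-induced luciferase reporter signal by more than about 70% of percent inhibition, limit read from the data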
# WT yeast gro inh = growth inhibition of WT yeast, mitochondrial fusion screen | mitochondrial fusion phenotypic screen, WT strain | inhibition, % at 10 µM | hit rate 2.1% among 190,000 | AID 1362; in the data active = inhibition above about 58%; tested in S. cerevisiae
# NR3A LBD binder = modulators (binders) of human NR3A ligand-binding domain; NR3A LBD differential scanning fluorimetry, Tm shift; 0% = protein alone, 100% = glycine-bound protein; Tm shift relative to glycine control, % at 25 µM; AID 1259313; hit rate 2.5% among 340,000;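 active = melting temperature shift of at least 10% of the positive control shift, at one fixed dose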
# Tb MetRS inh = blocks T. brucei methionyl-tRNA synthetase activity. inhibition, % at 11.9 µM. hit rate 0.4% among 360,000. purified T. brucei MetRS, ATP depletion, Kinase-Glo luminescence;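 active = inhibition above a per-plate cutoff of the control wells' mean inhibition plus 3 SD, cut at about 5.5% in these data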
#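 Test system – parasite MetRS enzyme · Reagent – substrates ATP, L-methionine and bulk Escherichia coli tRNA · Doses – 11.9 µM compound single dose, 0.9% DMSO · Times – 15 min enzyme-compound preincubation, 2 h reaction, 10 min detection, 25 °C · Signal – Kinase-Glo luminescence, ATP depletion format · Controls – DMSO-only wells as low control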
# A number is an active result; . = inactive; / = no result shown; ! = a repeat was not active. A selection: hits, their analogues and other compounds. The true share with any hit is near 6.4%.
SMILES,EBV gp42 inh,MPTP inh,CHOP inh,WT yeast gro inh,NR3A LBD binder,Tb MetRS inh
COC(=O)c1ccc(CN(c2ccc(C(=O)O)c(O)c2)S(=O)(=O)c2ccc(Cl)c([N+](=O)[O-])c2)cc1,/,.,/,/,21.5,.
CCCc1[nH]n(-c2ccc([N+](=O)[O-])cc2)c(=O)c1C=NCCc1ccc(OC)c(OC)c1,.,.,.,.,.,.
CC(C)c1ccc(C2CC(c3ccc(Br)cc3)=NN2C(N)=S)cc1 (configuration not stated),.,.,.,65,.,.
CC(=O)Nc1ccc2nc(SCC(=O)O)sc2c1,.,.,.,.,.,.
O=C(CNC(=O)C1CC1)Nc1ccc(F)c(F)c1F,/,.,/,/,.,.
Cc1c(N=C2N=C(NC(=O)c3ccc(F)cc3)c3ccccc32)c(=O)n(-c2ccccc2)n1C,116,.,.,.,.,.
Cc1ccc(NC(=O)COC(=O)/C=C/c2ccccc2)cc1S(=O)(=O)N1CCOCC1,.,.,.,.,.,.
OCc1cn(-c2ccccc2)nc1-c1ccc(-c2nn(-c3ccccc3)cc2CO)cc1,.,.,88.3,.,23.6,.
COc1ccc(NC(=O)COC(=O)Cc2c[nH]c3ccccc23)cc1Cl,/,.,/,/,20,.
CCc1ccc2[nH]c(=O)c(C(c3nnnn3Cc3ccccc3)N3CCOCC3)cc2c1 (configuration not stated),.,.,.,.,.,.
CC(C)(C)c1csc(N(CCC#N)CCC#N)n1,.,.,.,.,14,.
CN(C)CCN(C(=O)CCc1ccccc1)c1nc2c(F)cc(F)cc2s1,.,.,71.1,.,.,.
CCOC(=O)c1sc2nc3c(SCCC(=O)O)cc(C(=O)c4cc(OC)ccc4O)cn3c(=O)c2c1C,79,.,102,.,.,.
Cc1ccc(S(=O)(=O)NN=C2CCC(C(C)(C)C)CC2)cc1[N+](=O)[O-] (configuration not stated),.,.,.,.,.,.
Cc1sc2nc(C(C)Nc3ccccc3N3CCOCC3)[nH]c(=O)c2c1C (configuration not stated),.,.,75,.,.,.
Oc1ccc(C[C@H]2CNC(=S)N2CC2CCCN2C[C@H](Cc2ccc(O)cc2)N2C[C@H](Cc3ccccc3)N(CC3CCCCCC3)C2=S)cc1 (some centres not stated),/,.,/,/,20,.
CCC(=O)Nc1cccc(-c2cc3ccccc3oc2=O)c1,.,.,.,.,.,.
C=CCNC(=S)NNC(=O)COc1ccc(Br)cc1,.,.,.,.,.,.
CCN(CC(=O)Nc1c(C(=O)OC)[nH]c2ccc(Cl)cc12)c1ccc2c(c1)OCO2,.,.,.,68,.,.
Cc1ccc(N2C(=O)C(F)(F)C2c2ccccc2)cc1 (configuration not stated),.,.,.,.,.,.
Cc1nn(CCCC(=O)NCc2ccc(Cl)cc2)c(C)c1[N+](=O)[O-],.,.,.,.,12,.
O=C(Nc1ccc(-c2cn3ccccc3n2)cc1)c1cccs1,.,.,.,.,25,.
CCC(CC)C(=O)N(C)c1c(C)nc2c(OCCC3CCCCC3)cccn12,/,.,/,/,/,.
CSc1ccccc1NC(=S)NC1CCCCC1,.,.,.,.,.,.
Cc1nn(Cc2ccc(Cl)cc2Cl)c(C)c1NC(=O)NC12CC3CC(CC(C3)C1)C2,.,.,.,67.6,.,.
SMILES,EBV gp42 inh,MPTP inh,CHOP inh,WT yeast gro inh,NR3A LBD binder,Tb MetRS inh
Cc1ccc2ncccc2c1NS(=O)(=O)c1ccccc1,.,.,82.2,.,.,.
O=C(CSc1nnc(SCc2ccccc2)s1)N/N=C/c1ccc(Cl)cc1Cl,.,.,.,.,.,.
O=C(CNS(=O)(=O)Cc1ccccc1)NNc1ccccc1,/,.,/,/,/,.
CCOc1ccc(N(C)C(=O)CCc2nnc3ccc(N4CCOCC4)nn23)cc1,/,.,/,/,.,.
Cc1ccc(NC(=O)CCC(=O)OCC(=O)c2ccc(-c3ccccc3)cc2)cc1,.,.,85,.,.,.
O=C(COC(=O)CCN1C(=O)/C(=C\C=C\c2ccccc2)SC1=S)Nc1ccc(Br)cc1,.,.,72.3,.,10.1,.
Cc1ccc(C(C(=O)Nc2ccc3c(c2)OCO3)N(C)C(=O)/C=C\c2ccc3c(c2)OCO3)cc1 (configuration not stated),.,.,.,.,13,.
O=C(Cn1cnc2c(nnn2Cc2ccccc2F)c1=O)NCC1CCCO1 (configuration not stated),.,.,.,.,.,.
O=C(COc1ccccc1-c1ccccc1)N/N=C/c1cccc2ccccc12,.,.,.,.,.,.
C=CCOc1nc(-c2ccncc2)nc2ccccc12,.,.,71.1,.,.,.
Cc1ccc(NS(=O)(=O)c2ccc(NC(=O)c3cccs3)cc2)cc1,.,.,77,.,20,.
COc1ccc(NC(=O)CCC(=O)c2ccc(-c3ccccc3)cc2)cc1,.,.,.,.,.,.
Cc1ccc(N2C(=O)/C(=C/c3cccnc3)SC2=S)cc1,.,.,76,.,.,.
CC(NC(=O)CN1C(=O)NC(Cc2ccccc2)(Cc2ccccc2)C1=O)C12CC3CC(CC(C3)C1)C2 (configuration not stated),.,.,84,.,.,.
CC1CC(C)CN(CCOc2ccc(Cl)cc2Cl)C1 (configuration not stated),.,.,.,.,.,.
Cn1cc([N+](=O)[O-])c(C(=O)Nc2ccc3nc(-c4ccccc4)[nH]c3c2)n1,.,.,.,.,.,.
OCC1(Cc2cccc(C(F)(F)F)c2)CCN(Cc2cc3ccccc3o2)CC1,.,.,89,.,.,.
Cc1cc(C)cc(N=Cc2[nH]c3ccc(Br)c(Cl)c3c2O)c1,.,.,102.8,.,17.7,.
CCOc1ccc(S(=O)(=O)NCCC(=O)NCCOc2ccccc2OC)cc1,/,.,/,/,21,.
CC1CCN(Cc2c(C(=O)N/N=C/c3cccc(C(F)(F)F)c3)nnn2-c2nonc2N)CC1,/,.,/,/,16.0,.
COc1cccc(Nc2nc3ccccc3n3nnnc23)c1,.,.,88,.,.,.
O=[N+]([O-])c1cc(CN2CCN(c3cccc(C(F)(F)F)c3)CC2)c2cccnc2c1O,.,/,87,.,.,/
